According to ChEMBL document CHEMBL3244336, “Antitumor agents. 1. 1,4-Bis[(aminoalkyl)amino]-9,10-anthracenediones” (J Med Chem, 1979):
Activity calls are given as the source filed them.

Columns and labels:
P388 [1] = experiment: Antitumor activity against mouse P388 cells allografted in mouse assessed as increase of median life span at 100 mg/kg, ip on day 1, 5 and 9 measured up to 60 days relative to control; format: functional; settings: route intraperitoneal
P388 [2] = experiment: Antitumor activity against mouse P388 cells allografted in mouse assessed as disease cure at 100 mg/kg, ip on day 1, 5 and 9 measured up to 60 days; format: functional, organism-based; parameters: dose 100 mg/kg
In short: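 BDF or CDF1 mice injected ip with ascitic leukemia cells, then dosed ip on days 1, 5 and 9. Deaths recorded for 60 days. Read-outs: percent increase in median life span over controls, and "cures" as survivors/total at 60 days.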

B16 [3] = experiment: Antitumor activity against mouse B16 cells allografted in BDF1 mouse assessed as increase of median life span at 12.5 mg/kg, ip on day 1 to 9 measured up to 80 days relative to control; format: functional; settings: route intraperitoneal
B16 [4] = experiment: Antitumor activity against mouse B16 cells allografted in BDF1 mouse assessed as disease cure at 12.5 mg/kg, ip on day 1 to 9 measured up to 80 days; format: functional, organism-based; parameters: dose 12.5 mg/kg
In short: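 BDF1 mice implanted ip with a homogenate from 0.05 g of tumor. Dosed ip on days 1–9, with deaths recorded for 80 days. "Cures" counted as survivors/total at 80 days.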

P388 [5] = experiment: Antitumor activity against mouse P388 cells allografted in ip dosed mouse assessed as minimum effective dose administered as single dose; format: functional; settings: read-out: MED
In short: (§1)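 Drug given ip to P388 tumor-bearing mice, either once as a single dose or once each 4 days for three injections. Minimum effective dose defined as the dose giving 40% increase in life span over control, read from regression lines of log dose-response data.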

P388 [6] = experiment: Antitumor activity against mouse P388 cells allografted in ip dosed mouse assessed as minimum effective dose administered as once each 4 days for 3 total injection; format: functional; settings: 96 h, read-out: MED; in short: as §1
[7] = Toxicity in […] assessed as maximum tolerated dose administered as single dose; format: organism-based, P388; settings: mouse, in vivo, ip
[8] = Toxicity in […] assessed as maximum tolerated dose administered as once each 4 days for 3 total injection; format: organism-based, P388; settings: mouse, in vivo, ip
P388 [9] = experiment: Antitumor activity against mouse P388 cells allografted in ip dosed mouse assessed as dose providing 40% increase in life span administered as once each 4 days for 3 total injection; format: functional
In short: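 P388 tumor-bearing mice dosed ip, either once as a single dose or once every 4 days for three injections. It was read from regression lines of log dose-response data.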

[10] = Therapeutic index, ratio of MTD for mouse P388 cells allografted ip dosed mouse to MED for mouse P388 cells allografted in ip dosed mouse administered as single dose; format: organism-based; settings: in vivo, read-out: TI
In short: (§2)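 Therapeutic index is MTD/MED for ip dosing, either single or once every 4 days ×3. MTD is the 10% lethal dose in normal mice over 21 days. MED is the dose giving a 40% life-span increase in P388-bearing mice. Both come from log dose-response regression lines.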

[11] = Therapeutic index, ratio of MTD for mouse P388 cells allografted ip dosed mouse to MED for mouse P388 cells allografted in ip dosed mouse administered as once each 4 days for 3 total injection; format: organism-based; settings: in vivo, read-out: TI; in short: as §2
B16 [12] = experiment: Antitumor activity against mouse B16 cells allografted in BDF1 mouse assessed as increase of median life span at 50 mg/kg, ip on day 1 to 9 measured up to 80 days relative to control; format: functional; settings: route intraperitoneal
In short: (§3)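 BDF1 mice implanted ip with a homogenate from 0.05 g of B16 tumor. Test agent given ip on days 1-9. Deaths recorded for 80 days. Result is % increase in median life span over untreated controls. "Cures" are survivors/total at 80 days.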

P388 [13] = experiment: Antitumor activity against mouse P388 cells allografted in mouse assessed as increase of median life span at 200 mg/kg, ip on day 1, 5 and 9 measured up to 60 days relative to control; format: functional; settings: route intraperitoneal
In short: (§4)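 BDF1 or CDF1 mice inoculated ip with ascitic P388 leukemia cells. Dosing ip on days 1, 5 and 9. Deaths recorded for 60 days; % increase in median life span over controls. "Cures" are survivors/total at 60 days.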

P388 [14] = experiment: Antitumor activity against mouse P388 cells allografted in mouse assessed as disease cure at 200 mg/kg, ip on day 1, 5 and 9 measured up to 60 days; format: functional, organism-based; parameters: dose 200 mg/kg
In short: (§5)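 BDF1 or CDF1 mice inoculated ip with ascitic P388 leukemia cells, dosed ip on days 1, 5 and 9. Deaths recorded for 60 days; "cures" taken as number of survivors/total at 60 days.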

B16 [15] = experiment: Antitumor activity against mouse B16 cells allografted in BDF1 mouse assessed as disease cure at 50 mg/kg, ip on day 1 to 9 measured up to 80 days; format: functional, organism-based; parameters: dose 50 mg/kg
In short: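 BDF1 mice implanted ip with homogenate from 0.05 g of B16 tumor, then dosed ip on days 1-9. Deaths recorded for 80 days; "cures" scored as survivors/total at 80 days.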

P388 [16] = experiment: Antitumor activity against mouse P388 cells allografted in mouse assessed as increase of median life span at 25 mg/kg, ip on day 1, 5 and 9 measured up to 60 days relative to control; format: functional; settings: route intraperitoneal; in short: as §4
P388 [17] = experiment: Antitumor activity against mouse P388 cells allografted in mouse assessed as disease cure at 25 mg/kg, ip on day 1, 5 and 9 measured up to 60 days; format: functional, organism-based; parameters: dose 25 mg/kg; in short: as §5
B16 [18] = experiment: Antitumor activity against mouse B16 cells allografted in BDF1 mouse assessed as increase of median life span at 6.2 mg/kg, ip on day 1 to 9 measured up to 80 days relative to control; format: functional; settings: route intraperitoneal; in short: as §3
P388 [19] = experiment: Antitumor activity against mouse P388 cells allografted in mouse assessed as increase of median life span at 50 mg/kg, ip on day 1, 5 and 9 measured up to 60 days relative to control; format: functional; settings: route intraperitoneal; in short: as §4

| SMILES | ILS at 50 mg/kg (B16 [12]) [%] | ILS at 200 mg/kg (P388 [13]) [%] | Activity (P388 [14]) | Activity (B16 [15]) | also measured |
| --- | --- | --- | --- | --- | --- |
| O=C1c2c(O)ccc(O)c2C(=O)c2c(NCCN3CCCC3)ccc(NCCN3CCCC3)c21 |  |  |  |  | ILS at 100 mg/kg (P388 [1]): 118%; Activity (P388 [2]): inactive; ILS at 12.5 mg/kg (B16 [3]): 58%; Activity (B16 [4]): inactive |
| O=P1(N(CCCl)CCCl)NCCCO1 (stereo not given) [CYCLOPHOSPHAMIDE ANHYDROUS] |  |  |  |  | minimal effective dose (P388 [5]): 26.3 mg/kg; minimal effective dose (P388 [6]): 12 mg/kg; MTD [7]: 350 mg/kg; MTD at 96 h [8]: 100 mg/kg; Activity (P388 [9]): 142 mg/kg; selectivity ratio [10]: 13; selectivity ratio at 96 h [11]: 8 |
| CN(C)CCNc1ccc(NCCN(C)C)c2c1C(=O)c1ccccc1C2=O | 39 |  |  |  | ILS at 100 mg/kg (P388 [1]): 68% |
| O=C1c2c(O)ccc(O)c2C(=O)c2c(NCCN3CCOCC3)ccc(NCCN3CCOCC3)c21 |  | 0 | inactive |  |  |
| O=C1c2c(O)ccc(O)c2C(=O)c2c(NCCCN3CCOCC3)ccc(NCCCN3CCOCC3)c21 | 0 | 40 | inactive | inactive |  |
| Cc1ccc2c(c1)C(=O)c1c(NCCN(C)C)ccc(NCCN(C)C)c1C2=O |  | 0 | inactive |  |  |
| O=C1c2c(O)ccc(O)c2C(=O)c2c(NCCN3CCNCC3)ccc(NCCN3CCNCC3)c21 | 103 |  |  | inactive | ILS at 100 mg/kg (P388 [1]): 133%; Activity (P388 [2]): inactive |
| CN(C)CCCCNc1ccc(NCCCCN(C)C)c2c1C(=O)c1c(O)ccc(O)c1C2=O | 0 | 0 | inactive | inactive |  |
| CN(CCNc1ccc(NCCN(C)c2ccccc2)c2c1C(=O)c1c(O)ccc(O)c1C2=O)c1ccccc1 | 0 | 0 | inactive | inactive |  |
| NCCNc1ccc(NCCN)c2c1C(=O)c1ccccc1C2=O | 100 | 145 | inactive |  | ILS at 25 mg/kg (P388 [16]): 144%; Activity (P388 [17]): inactive; ILS at 12.5 mg/kg (B16 [3]): 82% |
| O=C1c2ccccc2C(=O)c2c(NCCNCCO)ccc(NCCNCCO)c21 [AMETANTRONE] |  |  |  |  | ILS at 25 mg/kg (P388 [16]): 154%; Activity (P388 [17]): inactive; ILS at 6.2 mg/kg (B16 [18]): 129% |
| CC(C)N(CCNc1ccc(NCCN(C(C)C)C(C)C)c2c1C(=O)c1c(O)ccc(O)c1C2=O)C(C)C | 0 | 0 | inactive | inactive |  |
| CN(C)CCCCCNc1ccc(NCCCCCN(C)C)c2c1C(=O)c1c(O)ccc(O)c1C2=O | 0 | 0 | inactive | inactive |  |
| CN(Cc1cnc2nc(N)nc(N)c2n1)c1ccc(C(=O)N[C@@H](CCC(=O)O)C(=O)O)cc1 [METHOTREXATE] |  |  |  |  | minimal effective dose (P388 [5]): 27.9 mg/kg; minimal effective dose (P388 [6]): 1.5 mg/kg; MTD [7]: 108 mg/kg; MTD at 96 h [8]: 17.5 mg/kg; Activity (P388 [9]): 102 mg/kg; selectivity ratio [10]: 4; selectivity ratio at 96 h [11]: 11 |
| CCN(CC)CCNc1ccc(NCCN(CC)CC)c2c1C(=O)c1c(O)ccc(O)c1C2=O | 38 | 88 |  |  |  |
| CCCCN(CCCC)CCNc1ccc(NCCN(CCCC)CCCC)c2c1C(=O)c1c(O)ccc(O)c1C2=O | 0 | 0 | inactive | inactive |  |
| CN(C)CCNc1ccc(NCCN(C)C)c2c1C(=O)c1c(O)ccc(O)c1C2=O |  |  |  |  | ILS at 50 mg/kg (P388 [19]): 122%; ILS at 12.5 mg/kg (B16 [3]): 70% |
| CN(C)CCCCCNc1ccc(NCCCCCN(C)C)c2c1C(=O)c1ccccc1C2=O |  | 0 | inactive |  |  |
| CCCNCCNc1ccc(NCCNCCC)c2c1C(=O)c1c(O)ccc(O)c1C2=O | 0 |  |  | inactive | ILS at 50 mg/kg (P388 [19]): 36% |
